ChEMBL document CHEMBL4265926, “Synthesis and antibacterial activity evaluation of novel biaryloxazolidinone analogues containing a hydrazone moiety as promising antibacterial agents” (Eur J Med Chem, 2018)
≈ marks a conversion by molar mass, not a printed value.

Legend:
Staphylococcus aureus [1] = experiment: Antibacterial activity against Staphylococcus aureus ATCC 29213 by broth liquid microdilution method; type: functional
Summary of the method: (§1)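 Isolates were identified on an automated MicroScan WalkAway 96 system. Susceptibility was tested by broth microdilution following CLSI guidelines. MIC was taken as the lowest concentration giving complete inhibition of bacterial growth. S. aureus ATCC 29213 served as the control strain.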

Staphylococcus aureus [2] = experiment: Antibacterial activity against methicillin-resistant Staphylococcus aureus by broth liquid microdilution method; type: functional; summary of the method: as §1
Staphylococcus aureus [3] = experiment: Antibacterial activity against methicillin-sensitive Staphylococcus aureus by broth liquid microdilution method; type: functional; summary of the method: as §1
Enterococcus faecalis [4] = experiment: Antibacterial activity against linezolid-resistant Enterococcus faecalis by broth liquid microdilution method; type: functional; summary of the method: as §1
Enterococcus faecium [5] = experiment: Antibacterial activity against vancomycin-resistant Enterococcus faecium by broth liquid microdilution method; type: functional; summary of the method: as §1
Staphylococcus aureus [6] = experiment: Antibacterial activity against methicillin-resistant Staphylococcus aureus clinical isolates by broth liquid microdilution method; type: functional; summary of the method: as §1
Staphylococcus aureus [7] = experiment: Antibacterial activity against methicillin-sensitive Staphylococcus aureus clinical isolates by broth liquid microdilution method; type: functional; summary of the method: as §1
Enterococcus faecium [8] = experiment: Antibacterial activity against vancomycin-resistant Enterococcus faecium clinical isolates by broth liquid microdilution method; type: functional; summary of the method: as §1
Enterococcus faecalis [9] = experiment: Antibacterial activity against linezolid-resistant Enterococcus faecalis clinical isolates by broth liquid microdilution method; type: functional; summary of the method: as §1
[10] = target: T1, MAO-A (amine oxidase [flavin-containing] A) (Homo sapiens, UniProt P21397); experiment: Inhibition of recombinant human MAOA expressed in baculovirus infected Sf9 insect cells at 30 uM using luciferin derived substrate pretreated for 15 mins followed by substrate addition and measured after 60 mins by luminescence assay relative to control; settings: probe luciferin derived substrate
T1 sequence (P21397 whole entry): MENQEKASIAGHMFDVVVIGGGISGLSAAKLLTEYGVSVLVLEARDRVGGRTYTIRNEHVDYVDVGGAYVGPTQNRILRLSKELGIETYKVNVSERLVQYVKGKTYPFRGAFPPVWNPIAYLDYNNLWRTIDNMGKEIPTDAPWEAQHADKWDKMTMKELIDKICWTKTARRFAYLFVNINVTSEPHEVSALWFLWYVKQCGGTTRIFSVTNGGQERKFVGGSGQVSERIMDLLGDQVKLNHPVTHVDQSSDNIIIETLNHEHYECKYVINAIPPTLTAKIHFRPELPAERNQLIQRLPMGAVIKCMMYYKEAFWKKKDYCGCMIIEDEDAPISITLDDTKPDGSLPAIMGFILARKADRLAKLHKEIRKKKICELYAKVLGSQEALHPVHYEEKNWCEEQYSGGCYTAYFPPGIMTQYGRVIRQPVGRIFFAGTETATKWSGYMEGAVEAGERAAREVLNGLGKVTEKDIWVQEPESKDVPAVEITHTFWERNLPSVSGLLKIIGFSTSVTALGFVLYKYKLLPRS
Summary of the method: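 Human recombinant MAO-A with MAO-Glo luminescent kit. Compounds in DMSO (final 1% DMSO) preincubated with enzyme 15 min at room temperature, then luciferin derivative substrate added and reacted 60 min at room temperature. Luciferase detection reagent added for 20 min before luminescence read. Buffer replacing enzyme served as 100% inhibition control and DMSO as no-inhibition control; percent inhibition calculated against both.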

HepG2 = experiment: Cytotoxicity against human HepG2 cells after 48 hrs by MTT assay; type: cell-based; settings: HepG2, 48 h
Summary of the method: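 HepG2 cells grown in RPMI1640 with 10% FBS; about 4×10⁴ cells per well seeded in MEM, incubated 24 h at 37 ℃ in 5% CO₂, then exposed to compounds at indicated final concentrations for 48 h. MTT added (final 0.5 mg/mL) for 4 h at 37 ℃, formazan dissolved in DMSO, absorbance read at 492 nm. Triplicate runs; IC50 as mean ± SD.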

[11] = Half life in human liver microsomes at 1.5 uM in presence of NADPH by LC-MS analysis; type: ADME, microsome
Summary of the method: (§2)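 Human liver microsomes with 1.5 µM compound in a 0.75 mg/mL microsome mix were pre-warmed at 37 °C for 5 min. Reaction started with NADPH (6 mM stock). Samples were quenched with acetonitrile plus internal standard at 0, 5, 15, 30 and 45 min, then read by LC/MS, in duplicate. T1/2 = ln(2)/k from the log-linear slope; Clint derived from T1/2; % remaining read at 45 min.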

[12] = Intrinsic clearance in human liver microsomes at 1.5 uM pretreated for 5 mins followed by NADPH addition measured after 5 to 45 mins by LC-MS analysis; type: ADME, microsome; settings: read-out: CLH; summary of the method: as §2
[13] = Stability in human liver microsomes assessed as parent compound remaining at 1.5 uM pretreated for 5 mins followed by NADPH addition measured after 45 mins by LC-MS analysis; type: ADME, microsome; settings: read-out: Stability; summary of the method: as §2
Staphylococcus aureus [14] = experiment: Potency index, ratio of linezolid MIC to test compound MIC for Staphylococcus aureus ATCC 29213; type: functional
Summary of the method: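 MIC by broth microdilution per CLSI guidelines, taken as the lowest concentration giving complete growth inhibition; isolates identified on MicroScan WalkAway 96; S. aureus ATCC29213 used as control strain. Index expressed as linezolid MIC divided by test compound MIC.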

Staphylococcus aureus [15] = experiment: Potency index, ratio of linezolid MIC to test compound MIC for methicillin-sensitive Staphylococcus aureus; type: functional

Row | SMILES | MIC (Staphylococcus aureus [1]) [µg/mL] | MIC (Staphylococcus aureus [2]) [µg/mL] | MIC (Staphylococcus aureus [3]) [µg/mL] | MIC (Enterococcus faecalis [4]) [µg/mL] | MIC (Enterococcus faecium [5]) [µg/mL] | MIC50 (Staphylococcus aureus [6]) [µg/mL] | MIC90 (Staphylococcus aureus [6]) [µg/mL] | MIC (Staphylococcus aureus [7]) [µg/mL] | MIC50 (Staphylococcus aureus [7]) [µg/mL] | MIC90 (Staphylococcus aureus [7]) [µg/mL] | MIC (Enterococcus faecium [8]) [µg/mL] | MIC50 (Enterococcus faecium [8]) [µg/mL] | MIC90 (Enterococcus faecium [8]) [µg/mL] | MIC (Enterococcus faecalis [9]) [µg/mL] | MIC50 (Enterococcus faecalis [9]) [µg/mL] | MIC90 (Enterococcus faecalis [9]) [µg/mL] | inhibition at 1 h, 30 µM [10] [%] | IC50 (HepG2) [µM] | remaining at 0.75 h, 1.5 µM [13] [%] | also measured
1 | CC(=O)NC[C@H]1CN(c2ccc(-c3ccc(/C=N/N4CCN(C(=O)CO)CC4)cc3)c(F)c2)C(=O)O1 | 0.0675 (≈ 0.136 µM) | 0.0675 (≈ 0.136 µM) | 0.0675 (≈ 0.136 µM) | 0.0675 (≈ 0.136 µM) | 0.0675 (≈ 0.136 µM) | 0.0625 (≈ 0.126 µM) | 0.125 (≈ 0.251 µM) | 0.0625 to 0.125 (≈ 0.126 to 0.251 µM) | 0.0625 (≈ 0.126 µM) | 0.125 (≈ 0.251 µM) | 0.0625 to 0.5 (≈ 0.126 to 1 µM) | 0.125 (≈ 0.251 µM) | 0.25 (≈ 0.502 µM) | 0.0625 to 0.125 (≈ 0.126 to 0.251 µM) | 0.125 (≈ 0.251 µM) | 0.25 (≈ 0.502 µM) | 80 | 4.66 | 93.9 | half-life at 1.5 µM [11]: 11.1 h; CLint scaled at 1.5 µM [12]: 2.62 mL/min/kg
2 | CC(=O)NC[C@H]1CN(c2ccc(N3CCOCC3)c(F)c2)C(=O)O1 [LINEZOLID] | 1 (≈ 2.96 µM) | 1 (≈ 2.96 µM) | 1 (≈ 2.96 µM) | > 16 | 2 (≈ 5.93 µM) | 2 (≈ 5.93 µM) | 4 (≈ 11.9 µM) | 1 to 2 (≈ 2.96 to 5.93 µM) | 2 (≈ 5.93 µM) | 2 (≈ 5.93 µM) | 1 to 4 (≈ 2.96 to 11.9 µM) | 2 (≈ 5.93 µM) | 4 (≈ 11.9 µM) | > 16 | > 16 | > 16 | 74 | > 25 | 104 | MIC (Staphylococcus aureus [6]): 1 to 4 µg/mL (≈ 2.96 to 11.9 µM)
3 | CC(=O)NC[C@H]1CN(c2ccc(-c3ccc(/C=N/N4CC[S+]([O-])CC4)cc3)c(F)c2)C(=O)O1 | 0.0675 (≈ 0.143 µM) | 0.0675 (≈ 0.143 µM) | 0.0675 (≈ 0.143 µM) | 0.0675 (≈ 0.143 µM) | 0.0675 (≈ 0.143 µM) | 0.125 (≈ 0.265 µM) | 0.25 (≈ 0.529 µM) | 0.0625 to 0.25 (≈ 0.132 to 0.529 µM) | 0.125 (≈ 0.265 µM) | 0.25 (≈ 0.529 µM) | 0.0625 to 0.5 (≈ 0.132 to 1.06 µM) | 0.125 (≈ 0.265 µM) | 0.5 (≈ 1.06 µM) | 0.0625 to 0.25 (≈ 0.132 to 0.529 µM) | 0.125 (≈ 0.265 µM) | 0.5 (≈ 1.06 µM) | 88 | – | – | Ratio (Staphylococcus aureus [14]): 15 - 30; Ratio (Staphylococcus aureus [15]): 15 - 30
